Reference: ChEMBL document CHEMBL1165862, “Synthesis and pharmacological evaluation of novel 5-substituted-1-(phenylsulfonyl)-2-methylbenzimidazole derivatives as anti-inflammatory and analgesic agents” (Eur J Med Chem, 2010)

Experiments:
Rattus norvegicus [1] = experiment: Antiinflammatory activity in Sprague-Dawley rat assessed as reduction of carrageenan-induced paw edema at 200 mg/kg, po administered 30 mins before carrageenan challenge measured after 1 hr by mercury displacement method relative to control; format: functional; parameters: scale not given: the % may be the effect or the level left
Summary of the method: (§1)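 Rats (150–230 g; groups of six), paw edema induced with 1.0% carrageenan. Compounds given p.o. as suspensions in 2% sodium CMC 30 min before carrageenan, test compounds at 200 mg/kg and indomethacin standard at 50 mg/kg; 2% CMC served as control. Paw volume measured by mercury-displacement plethysmography. Mean ± SEM of six animals.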

Rattus norvegicus [2] = experiment: Gastrointestinal toxicity in Sprague-Dawley rat assessed as lengths of longest diameters of lesions at 20 mg/kg, po after 6 hrs; format: organism-based; parameters: dose 20 mg/kg, route oral; conditions: in vivo
Summary of the method: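 SD rats of either sex (150–200 g), groups of six; dosed orally in 0.1% Tween 80, vehicle as control. Stomachs taken 6 h later, ligated and stored overnight in 2% v/v formol saline. Next day opened along greater curvature, washed in warm water and viewed under 3-fold magnifier. Longest lesion diameters summed per animal as total lesion score (mm); group mean ± SEM.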

Mus musculus = experiment: Analgesic activity in albino mouse assessed as protection against acetic acid-induced writhing at 100 mg/kg, po administered 30 mins prior to acetic acid challenge measured after 15 mins; format: functional
Summary of the method: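 Albino mice of either sex, 20–25 g, groups of six. Dosed orally as suspension in 2% CMC 30 min before i.p. acetic acid (0.6% v/v in distilled water, 1 mL/kg); controls given 2% CMC alone, standard acetyl salicylic acid. Writhes per animal counted for 15 min; activity expressed as percentage protection. Mean ± SEM, n = 6.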

Rattus norvegicus [3] = experiment: Antiinflammatory activity in Sprague-Dawley rat assessed as reduction of carrageenan-induced paw edema at 50 mg/kg, po administered 30 mins before carrageenan challenge measured after 1 hr by mercury displacement method relative to control; format: functional; parameters: scale not given: the % may be the effect or the level left; summary of the method: as §1

Q: How did the Activity (Rattus norvegicus [1]) turn out when Cc1nc2cc(NCc3ccccc3Cl)ccc2n1S(=O)(=O)c1ccccc1 was run?
A: 8.6%

Q: How did the Activity (Rattus norvegicus [2]) turn out when Cc1nc2cc(Nc3ccc(N)cc3)ccc2n1S(=O)(=O)c1ccccc1 was run?
A: 16 mm

Q: What about the Activity (Mus musculus) of the same compound?
A: 56.9%

Q: What about the Activity (Rattus norvegicus [1]) of the same compound?
A: 39.7%

Q: With CCNc1ccc2c(c1)nc(C)n2S(=O)(=O)c1ccccc1 as the compound, how does the Activity (Rattus norvegicus [1]) read?
A: 7.2%

Q: CCCCNc1ccc2c(c1)nc(C)n2S(=O)(=O)c1ccccc1 was tested. Which Activity (Rattus norvegicus [1]) did it give?
A: 7.9%

Q: For Cc1nc2cc(Nc3ccc([N+](=O)[O-])cc3)ccc2n1S(=O)(=O)c1ccccc1, which Activity (Rattus norvegicus [1]) is on record?
A: 10.6%

Q: Which Activity (Rattus norvegicus [1]) does the source give for Cc1nc2cc(NCc3ccc([N+](=O)[O-])cc3)ccc2n1S(=O)(=O)c1ccccc1 here?
A: 10.8%

Q: How did the Activity (Rattus norvegicus [1]) turn out when CCCNc1ccc2c(c1)nc(C)n2S(=O)(=O)c1ccccc1 was run?
A: 7.7%

Q: Which results are given for Cc1nc2cc(Nc3ccccc3N)ccc2n1S(=O)(=O)c1ccccc1?
A: Activity (Rattus norvegicus [2]): 14 mm; Activity (Mus musculus): 55.3%; Activity (Rattus norvegicus [1]): 37%

Q: With Cc1nc2cc(Nc3ccccc3[N+](=O)[O-])ccc2n1S(=O)(=O)c1ccccc1 as the compound, how does the Activity (Rattus norvegicus [1]) read?
A: 10.2%

Q: For Cc1nc2cc(NCc3ccc(Cl)cc3)ccc2n1S(=O)(=O)c1ccccc1, which Activity (Rattus norvegicus [1]) is on record?
A: 9.2%

Q: Which results are given for Cc1nc2cc(NCc3ccc(N)cc3)ccc2n1S(=O)(=O)c1ccccc1?
A: Activity (Rattus norvegicus [2]): 15 mm; Activity (Rattus norvegicus [1]): 33.7%

Q: For CNc1ccc2c(c1)nc(C)n2S(=O)(=O)c1ccccc1, which Activity (Rattus norvegicus [1]) is on record?
A: 6.7%

Q: With CC(=O)Oc1ccccc1C(=O)O [ASPIRIN] as the compound, how does the Activity (Mus musculus) read?
A: 57.8%

Q: How did the Activity (Rattus norvegicus [3]) turn out when COc1ccc2c(c1)c(CC(=O)O)c(C)n2C(=O)c1ccc(Cl)cc1 [INDOMETHACIN] was run?
A: 43.4%

Q: And the Activity (Rattus norvegicus [2])?
A: 26 mm
